For data set [1], the system named is HEp-2. Kind of data set: Compound was tested for the cytotoxic concentration that produces 50% inhibition of cloning of H.Ep.-2 cells. It is filed as functional, cell-based. Particulars: Homo sapiens, read-out: I50.
A short description of data set [2]: Half-life is estimated by TLC. In kind it is ADME. Summed up: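 Reactivity toward thiol was measured at pH 7. A 0.25–0.5% solution of compound in MeOH was mixed 1:1 with 1% mercaptoethanol in pH 7 buffer. Loss of alkylating activity was followed by TLC with 4-(4-nitrobenzyl)pyridine spray, and the half-life was estimated from this.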
Data set [3] has as its system L1210. Kind of data set: Compound was tested for the cytotoxic concentration that produces 50% inhibition of L1210 cells. It is filed as functional, cell-based. The note with it: Mus musculus, read-out: I50.
For data set [4], the system named is P388. As to the kind of experiment: Compound was tested in vivo in […] murine leukemia cells in mice at dose of 200 mg/kg. In kind it is functional. Particulars: Mus musculus.
Data set [5] deals with L1210. As to the kind of experiment: Compound was tested for the cytotoxic concentration that produces 50% inhibition of L1210 cells. In kind it is functional, cell-based. The note with it: Mus musculus, read-out: I50.

For the molecule `Cc1cn(C2CC(O)C(CNC(=O)CCl)O2)c(=O)[nH]c1=O` (stereo not given), the IC50 in data set [1] is 25 µM; in data set [3], 130 µM. Also, the half-life – broadly, the time needed for the level to fall by half in the phase considered – in data set [2] is 3 h. In addition, the ILS (as a rule, the gain in survival time of treated over control animals, in per cent) at 200 mg/kg in data set [4] was found to be 9%.
As for `Cc1cn(C2CC(O)C(CN(C)C(=O)CCl)O2)c(=O)[nH]c1=O` (stereo not given), in data set [5], the IC50 is > 120 µM.

(Values after ChEMBL document CHEMBL1123277, “Reactive 5'-substituted thymidine derivatives as potential inhibitors of nucleotide biosynthesis” (J Med Chem, 1986).)
